According to ChEMBL document CHEMBL4251671, “Microporenic Acids A-G, Biofilm Inhibitors, and Antimicrobial Agents from the Basidiomycete Microporus Species” (J Nat Prod, 2018):
pIC50: −log10 of the molar value. Converted amounts (≈) assume the structure as drawn. The source made the active and inactive calls. No cut-off for these calls is given here.

What was measured:
[1] = test system: Micrococcus luteus; experiment: Antimicrobial activity against Micrococcus luteus DSM 1790 by serial dilution method; format: functional
Outline: (§1)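 MIC by serial dilution in microtiter plates, in triplicate. YMG medium for yeasts and filamentous fungi, EBS for bacteria. Starting concentration 300 μg/mL.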

[2] = test system: Staphylococcus aureus; experiment: Antibiofilm activity against Staphylococcus aureus DSM 1104 preformed biofilm at 256 ug/ml after 24 hrs by crystal violet staining based assay relative to control; format: functional; conditions: DSM 1104, 24 h
Outline: (§2)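 S. aureus set to 0.5 McFarland turbidity; biofilm preformed 24 h in CASO broth with 4% glucose, then exposed to compounds a further 24 h at 37 °C. Remaining biofilm quantified by crystal violet staining. Triplicate, two repetitions.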

[3] = test system: Staphylococcus aureus; experiment: Antibiofilm activity against Staphylococcus aureus DSM 1104 at 16 ug/ml after 24 hrs by crystal violet staining based assay relative to control; format: functional; conditions: DSM 1104, 24 h
Outline: (§3)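 S. aureus set to 0.5 McFarland turbidity and grown with serially diluted compounds in CASO broth with 4% glucose, 24 h, 37 °C. Biofilm stained with crystal violet 15 min, washed three times, dye extracted with dilute acetic acid, absorbance read at 550 nm. Two repeats of three parallel experiments; methanol as negative control.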

[4] = test system: KB 3-1; experiment: Cytotoxicity against human KB 3.1 cells assessed as inhibition of cell growth after 5 days by MTT assay; format: cell-based; conditions: KB 3-1, 120 h
Outline: (§4)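 IC50 determined by the previously described in vitro cytotoxicity method against mouse fibroblast L929 and HeLa-derived KB-3.1 cells. Compounds were tested from a starting concentration of 37 μg/mL.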

[5] = test system: Staphylococcus aureus; experiment: Antibiofilm activity against Staphylococcus aureus DSM 1104 preformed biofilm at 64 ug/ml after 24 hrs by crystal violet staining based assay relative to control; format: functional; conditions: DSM 1104, 24 h; outline: as §2
[6] = test system: Candida albicans; experiment: Antibiofilm activity against Candida albicans DSM 11225 preformed biofilm at 8 ug/ml after 24 hrs by MTT assay relative to control; format: functional; conditions: DSM 11225, 24 h
[7] = test system: Escherichia coli; conditions: DSM 498
[8] = test system: Candida albicans; experiment: Antimicrobial activity against Candida albicans DSM 11225 by serial dilution method; format: functional
[9] = test system: Staphylococcus aureus; experiment: Antimicrobial activity against Staphylococcus aureus DSM 1104 by serial dilution method; format: functional
[10] = test system: Staphylococcus aureus; experiment: Antimicrobial activity against Staphylococcus aureus DSM 346 by serial dilution method; format: functional; outline: as §1
[11] = test system: Staphylococcus aureus; experiment: Antibiofilm activity against Staphylococcus aureus DSM 1104 at 64 ug/ml after 24 hrs by crystal violet staining based assay relative to control; format: functional; conditions: DSM 1104, 24 h; outline: as §3
[12] = test system: Staphylococcus aureus; experiment: Antibiofilm activity against Staphylococcus aureus DSM 1104 after 24 hrs by crystal violet staining based assay; format: functional, organism-based; outline: as §3
[13] = test system: L929; experiment: Cytotoxicity against mouse L929 cells assessed as inhibition of cell growth at 37 ug/ml after 5 days by MTT assay; format: cell-based; conditions: l929, 120 h
[14] = test system: Mucor plumbeus; experiment: Antimicrobial activity against Mucor plumbeus MUCL 49355 by serial dilution method; format: functional; outline: as §1
[15] = test system: Bacillus subtilis; experiment: Antimicrobial activity against Bacillus subtilis DSM 10 by serial dilution method; format: functional; outline: as §1
[16] = test system: Wickerhamomyces anomalus; experiment: Antimicrobial activity against Pichia anomala DSM 6766 by serial dilution method; format: functional; outline: as §1
[17] = test system: Yamadazyma tenuis; experiment: Antimicrobial activity against Candida tenuis MUCL 29982 by serial dilution method; format: functional; outline: as §1
[18] = test system: Staphylococcus aureus; experiment: Antibiofilm activity against Staphylococcus aureus DSM 1104 at 256 ug/ml after 24 hrs by crystal violet staining based assay relative to control; format: functional; conditions: DSM 1104, 24 h; outline: as §3
[19] = test system: Staphylococcus aureus; experiment: Antibiofilm activity against Staphylococcus aureus DSM 1104 preformed biofilm at 128 ug/ml after 24 hrs by crystal violet staining based assay relative to control; format: functional; conditions: DSM 1104, 24 h; outline: as §2
[20] = test system: Candida albicans; experiment: Antibiofilm activity against Candida albicans DSM 11225 preformed biofilm at 16 ug/ml after 24 hrs by MTT assay relative to control; format: functional; conditions: DSM 11225, 24 h
[21] = test system: KB 3-1; experiment: Cytotoxicity against human KB 3.1 cells assessed as inhibition of cell growth at 37 ug/ml after 5 days by MTT assay; format: cell-based; conditions: kb 3-1, 120 h
[22] = test system: Staphylococcus aureus; experiment: Antibiofilm activity against Staphylococcus aureus DSM 1104 at 128 ug/ml after 24 hrs by crystal violet staining based assay relative to control; format: functional; conditions: DSM 1104, 24 h; outline: as §3
[23] = test system: L929; experiment: Cytotoxicity against mouse L929 cells assessed as inhibition of cell growth after 5 days by MTT assay; format: cell-based; conditions: L929, 120 h; outline: as §4
[24] = test system: Candida albicans; experiment: Antibiofilm activity against Candida albicans DSM 11225 preformed biofilm after 24 hrs by MTT assay; format: functional, organism-based
Outline: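 C. albicans set to 0.5 McFarland turbidity; biofilm preformed 4 h at 37 °C in SB broth, then treated with serially diluted compounds for a further 24 h at 37 °C. Dispersal read by MTT reduction. Triplicate, two repetitions; methanol as negative control.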

[25] = test system: Staphylococcus aureus; experiment: Antibiofilm activity against Staphylococcus aureus DSM 1104 at 150 ug/ml after 24 hrs by crystal violet staining based assay relative to control; format: functional; conditions: DSM 1104, 24 h; outline: as §3
[26] = test system: Staphylococcus aureus; experiment: Antibiofilm activity against Staphylococcus aureus DSM 1104 preformed biofilm after 24 hrs by crystal violet staining based assay; format: functional, organism-based; outline: as §2
[27] = test system: Staphylococcus aureus; experiment: Antibiofilm activity against Staphylococcus aureus DSM 1104 at 75 ug/ml after 24 hrs by crystal violet staining based assay relative to control; format: functional; conditions: DSM 1104, 24 h; outline: as §3
[28] = test system: Staphylococcus aureus; experiment: Antibiofilm activity against Staphylococcus aureus DSM 1104 at 37 ug/ml after 24 hrs by crystal violet staining based assay relative to control; format: functional; conditions: DSM 1104, 24 h; outline: as §3
[29] = test system: Escherichia coli; experiment: microbe, parasite or virus in culture; conditions: DSM 498

Compound | MIC [1] [µg/mL] | MIC [7] | MIC [9] [µg/mL] | MIC [10] | Activity [13] | MIC [14] | MIC [15] | MIC [17] | MIC [16] | Activity [21] | further results
CC(C)=CCC/C(C)=C/CC/C(C)=C/CC/C(C)=C/CO[C@@H](C(=O)O)[C@H](CC(=O)O)C(=O)O | 37.5 (≈ 80.7 µM) | inactive | > 256 | 300 µg/mL (≈ 646 µM) | Non-Toxic | 75 µg/mL (≈ 161 µM) | 300 µg/mL (≈ 646 µM) | 300 µg/mL (≈ 646 µM) | – | – | inhibition at 256 µg/mL [2]: 49%; inhibition at 16 µg/mL [3]: 28%; pIC50 [4]: 5.22; inhibition at 64 µg/mL [5]: 1.5%; inhibition at 8 µg/mL [6]: 52%; MIC [8]: 64 µg/mL (≈ 138 µM); inhibition at 64 µg/mL [11]: 54%; Activity [12]: Dose-dependent effect; MIC ([16]; Hansenula anomala): 150 µg/mL (≈ 323 µM); inhibition at 256 µg/mL [18]: 86%; inhibition at 128 µg/mL [19]: 37%; inhibition at 16 µg/mL [20]: 72%
NYSTATIN | – | – | – | – | – | 9.4 µg/mL | – | 16.7 µg/mL | 16.7 µg/mL | – | MIC [8]: 16.7 µg/mL
C/C(=C\CC/C(C)=C/CO[C@@H](C(=O)O)[C@H](CC(=O)O)C(=O)O)CC/C=C(\C)CC/C=C(\C)C(=O)O | 75 (≈ 152 µM) | inactive | – | inactive | Non-Toxic | inactive | inactive | inactive | inactive | Non-Toxic | –
COC(=O)C[C@H](C(=O)O)[C@@H](OC/C=C(\C)CC/C=C(\C)CC/C=C(\C)CCC=C(C)C)C(=O)O | 37.5 (≈ 78.3 µM) | inactive | > 256 | 300 µg/mL (≈ 627 µM) | Non-Toxic | 150 µg/mL (≈ 313 µM) | 300 µg/mL (≈ 627 µM) | inactive | inactive | Non-Toxic | inhibition at 64 µg/mL [11]: 11%; Activity [12]: Dose-dependent effect; inhibition at 128 µg/mL [22]: 38%; inhibition at 256 µg/mL [18]: 86%
C/C(=C\c1csc(C)n1)[C@@H]1C[C@@H]2O[C@]2(C)CCC[C@H](C)[C@H](O)[C@@H](C)C(=O)C(C)(C)[C@@H](O)CC(=O)O1 [PATUPILONE] | – | – | – | – | – | – | – | – | – | – | pIC50 [23]: 8.85
C/C(=C\CC/C(C)=C/CC/C(C)=C/CC/C(C)=C/CO[C@@H](C(=O)O)[C@H](CC(=O)O)C(=O)O)CO | 18.8 (≈ 39 µM) | inactive | – | 75 µg/mL (≈ 156 µM) | Non-Toxic | 75 µg/mL (≈ 156 µM) | 37.5 µg/mL (≈ 78 µM) | 37.5 µg/mL (≈ 78 µM) | inactive | Non-Toxic | –
C[C@@H]1CO[C@H]2[C@@H]1CC[C@H](C)[C@]21C=C(CO)CC1 | 75 (≈ 317 µM) | inactive | – | inactive | Non-Toxic | 75 µg/mL (≈ 317 µM) | 300 µg/mL (≈ 1270 µM) | inactive | inactive | Non-Toxic | –
C=C1C(=O)O[C@@H](C)[C@@H]1O | – | – | 150 (≈ 1170 µM) | – | – | – | – | – | – | – | Activity [24]: inactive; inhibition at 150 µg/mL [25]: 99%; Activity [26]: inactive; inhibition at 75 µg/mL [27]: 92%; inhibition at 37 µg/mL [28]: 85%
CN(C)[C@@H]1C(=O)C(C(N)=O)=C(O)[C@@]2(O)C(=O)C3=C(O)c4c(O)cccc4[C@@](C)(O)[C@H]3[C@H](O)[C@@H]12 | 8.3 (≈ 18 µM) | – | 1 (≈ 2.17 µM) | 1 µg/mL (≈ 2.17 µM) | – | – | – | – | – | – | –
CC(C)=CCC[C@@](C)(O)[C@@H](O)CC/C(C)=C/CC/C(C)=C/CO[C@@H](C(=O)O)[C@H](CC(=O)O)C(=O)O | – | inactive | – | inactive | Non-Toxic | inactive | inactive | inactive | inactive | Non-Toxic | –
CC(C)=CCC/C(C)=C/CC/C(C)=C/CO[C@@H](C(=O)O)[C@H](CC(=O)O)C(=O)O | 9.4 (≈ 23.7 µM) | inactive | – | 150 µg/mL (≈ 378 µM) | Non-Toxic | 75 µg/mL (≈ 189 µM) | 18.8 µg/mL (≈ 47.4 µM) | 37.5 µg/mL (≈ 94.6 µM) | inactive | Non-Toxic | –
O=C(O)c1cn(C2CC2)c2cc(N3CCNCC3)c(F)cc2c1=O [CIPROFLOXACIN] | – | – | – | – | – | – | 2.3 µg/mL (≈ 6.94 µM) | – | – | – | MIC [29]: 2.3 µg/mL (≈ 6.94 µM)
C/C(=C\CC/C(C)=C/CO[C@@H](C(=O)O)[C@H](CC(=O)O)C(=O)O)CC/C=C(\C)CC[C@H](O)C(C)(C)O | 300 (≈ 602 µM) | inactive | – | inactive | Non-Toxic | 300 µg/mL (≈ 602 µM) | inactive | inactive | inactive | Non-Toxic | –
